Source: ChEMBL document CHEMBL5058577, “EUbOPEN Chemogenomics Library 2 (Multiplex)” (2022)

System: U2OS
Assay: Multiplex assay against U2OS
Format: toxicity, cell-based
Details: human
Summary of the method: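 Compound was added to live cells that had been stained at seeding with Hoechst33342, BioTracker Green Microtubule Cytoskeleton Dye, MitoTracker Red and Annexin V Alexa Fluor 680, and imaging followed on a CQ1 microscope at 37°C and 5% CO2. CellPathfinder machine-learning gating divided cells into Hoechst high-intensity objects or normal cells, normal cells into healthy, pyknosed or fragmented nuclei, and pyknosed cells into mitotic or apoptotic. Tubulin, mitochondrial-mass and membrane-permeability phenotypes are per cents of healthy-nucleus cells.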

[1] = 12 h, 1 µM, compound concentration 1 uM, replicate 1
[2] = 12 h, 1 µM, compound concentration 1 uM, replicate 2
[3] = 12 h, 10 µM, compound concentration 10 uM, replicate 1
[4] = 12 h, 10 µM, compound concentration 10 uM, replicate 2
[5] = 24 h, 1 µM, compound concentration 1 uM, replicate 1
[6] = 24 h, 1 µM, compound concentration 1 uM, replicate 2
[7] = 24 h, 10 µM, compound concentration 10 uM, replicate 1
[8] = 24 h, 10 µM, compound concentration 10 uM, replicate 2
[9] = 48 h, 1 µM, compound concentration 1 uM, replicate 1
[10] = 48 h, 1 µM, compound concentration 1 uM, replicate 2
[11] = 48 h, 10 µM, compound concentration 10 uM, replicate 1
[12] = 48 h, 10 µM, compound concentration 10 uM, replicate 2

CC(C)(C)c1cc(NC(=O)Nc2ccc(-c3cn4c(n3)sc3cc(OCCN5CCOCC5)ccc34)cc2)no1 [QUIZARTINIB]
Population Apoptotic (%) [1]: 48%
Population Fragmented Nuclei (%) [1]: 24%
Population Healthy Nuclei (%) [1]: 61%
Population Hoechst High Intensity Objects (%) [1]: 6%
Population Membrane Permeable-Phenotype (%) [1]: 13%
Population Mitochondria Different-Phenotype (%) [1]: 4%
Population Mitotic Cells (%) [1]: 51%
Population Normal (%) [1]: 93%
Population Pyknosed Nuclei (%) [1]: 14%
Population Tubulin-Different-Phenotype (%) [1]: 8%
Total Cell Count [1]: 213
Population Apoptotic (%) [2]: 78%
Population Fragmented Nuclei (%) [2]: 17%
Population Healthy Nuclei (%) [2]: 70%
Population Hoechst High Intensity Objects (%) [2]: 1%
Population Membrane Permeable-Phenotype (%) [2]: 6%
Population Mitochondria Different-Phenotype (%) [2]: 6%
Population Mitotic Cells (%) [2]: 21%
Population Normal (%) [2]: 98%
Population Pyknosed Nuclei (%) [2]: 11%
Population Tubulin-Different-Phenotype (%) [2]: 4%
Total Cell Count [2]: 119
Population Apoptotic (%) [3]: 58%
Population Fragmented Nuclei (%) [3]: 30%
Population Healthy Nuclei (%) [3]: 47%
Population Hoechst High Intensity Objects (%) [3]: 13%
Population Membrane Permeable-Phenotype (%) [3]: 85%
Population Mitochondria Different-Phenotype (%) [3]: 26%
Population Mitotic Cells (%) [3]: 41%
Population Normal (%) [3]: 86%
Population Pyknosed Nuclei (%) [3]: 21%
Population Tubulin-Different-Phenotype (%) [3]: 76%
Total Cell Count [3]: 197
Population Apoptotic (%) [4]: 23%
Population Fragmented Nuclei (%) [4]: 11%
Population Healthy Nuclei (%) [4]: 65%
Population Hoechst High Intensity Objects (%) [4]: 6%
Population Membrane Permeable-Phenotype (%) [4]: 62%
Population Mitochondria Different-Phenotype (%) [4]: 33%
Population Mitotic Cells (%) [4]: 76%
Population Normal (%) [4]: 94%
Population Pyknosed Nuclei (%) [4]: 22%
Population Tubulin-Different-Phenotype (%) [4]: 54%
Total Cell Count [4]: 100
Population Apoptotic (%) [5]: 57%
Population Fragmented Nuclei (%) [5]: 25%
Population Healthy Nuclei (%) [5]: 56%
Population Hoechst High Intensity Objects (%) [5]: 2%
Population Membrane Permeable-Phenotype (%) [5]: 15%
Population Mitochondria Different-Phenotype (%) [5]: 8%
Population Mitotic Cells (%) [5]: 42%
Population Normal (%) [5]: 97%
Population Pyknosed Nuclei (%) [5]: 17%
Population Tubulin-Different-Phenotype (%) [5]: 7%
Total Cell Count [5]: 234
Population Apoptotic (%) [6]: 62%
Population Fragmented Nuclei (%) [6]: 15%
Population Healthy Nuclei (%) [6]: 72%
Population Hoechst High Intensity Objects (%) [6]: 0%
Population Membrane Permeable-Phenotype (%) [6]: 9%
Population Mitochondria Different-Phenotype (%) [6]: 4%
Population Mitotic Cells (%) [6]: 37%
Population Normal (%) [6]: 99%
Population Pyknosed Nuclei (%) [6]: 12%
Population Tubulin-Different-Phenotype (%) [6]: 5%
Total Cell Count [6]: 134
Population Apoptotic (%) [7]: 63%
Population Fragmented Nuclei (%) [7]: 34%
Population Healthy Nuclei (%) [7]: 34%
Population Hoechst High Intensity Objects (%) [7]: 11%
Population Membrane Permeable-Phenotype (%) [7]: 55%
Population Mitochondria Different-Phenotype (%) [7]: 38%
Population Mitotic Cells (%) [7]: 36%
Population Normal (%) [7]: 88%
Population Pyknosed Nuclei (%) [7]: 30%
Population Tubulin-Different-Phenotype (%) [7]: 45%
Total Cell Count [7]: 195
Population Apoptotic (%) [8]: 51%
Population Fragmented Nuclei (%) [8]: 10%
Population Healthy Nuclei (%) [8]: 58%
Population Hoechst High Intensity Objects (%) [8]: 2%
Population Membrane Permeable-Phenotype (%) [8]: 40%
Population Mitochondria Different-Phenotype (%) [8]: 32%
Population Mitotic Cells (%) [8]: 48%
Population Normal (%) [8]: 97%
Population Tubulin-Different-Phenotype (%) [8]: 30%
Total Cell Count [8]: 96
Population Apoptotic (%) [9]: 60%
Population Fragmented Nuclei (%) [9]: 21%
Population Healthy Nuclei (%) [9]: 61%
Population Hoechst High Intensity Objects (%) [9]: 3%
Population Membrane Permeable-Phenotype (%) [9]: 7%
Population Mitochondria Different-Phenotype (%) [9]: 2%
Population Mitotic Cells (%) [9]: 39%
Population Normal (%) [9]: 96%
Population Pyknosed Nuclei (%) [9]: 16%
Population Tubulin-Different-Phenotype (%) [9]: 3%
Total Cell Count [9]: 297
Population Apoptotic (%) [10]: 73%
Population Fragmented Nuclei (%) [10]: 16%
Population Healthy Nuclei (%) [10]: 72%
Population Hoechst High Intensity Objects (%) [10]: 2%
Population Membrane Permeable-Phenotype (%) [10]: 9%
Population Mitochondria Different-Phenotype (%) [10]: 7%
Population Mitotic Cells (%) [10]: 26%
Population Normal (%) [10]: 97%
Population Pyknosed Nuclei (%) [10]: 10%
Population Tubulin-Different-Phenotype (%) [10]: 6%
Total Cell Count [10]: 180
Population Apoptotic (%) [11]: 72%
Population Fragmented Nuclei (%) [11]: 33%
Population Healthy Nuclei (%) [11]: 25%
Population Hoechst High Intensity Objects (%) [11]: 9%
Population Membrane Permeable-Phenotype (%) [11]: 41%
Population Mitochondria Different-Phenotype (%) [11]: 33%
Population Mitotic Cells (%) [11]: 27%
Population Normal (%) [11]: 90%
Population Pyknosed Nuclei (%) [11]: 40%
Population Tubulin-Different-Phenotype (%) [11]: 33%
Total Cell Count [11]: 219
Population Apoptotic (%) [12]: 56%
Population Fragmented Nuclei (%) [12]: 19%
Population Healthy Nuclei (%) [12]: 48%
Population Hoechst High Intensity Objects (%) [12]: 5%
Population Membrane Permeable-Phenotype (%) [12]: 35%
Population Mitotic Cells (%) [12]: 43%
Population Normal (%) [12]: 94%
Population Pyknosed Nuclei (%) [12]: 32%
Population Tubulin-Different-Phenotype (%) [12]: 28%
Total Cell Count [12]: 98
